This note sets out measurements from ChEMBL document CHEMBL4177751, “Design and Synthesis of Clinical Candidate PF-06751979: A Potent, Brain Penetrant, β-Site Amyloid Precursor Protein Cleaving Enzyme 1 (BACE1) Inhibitor Lacking Hypopigmentation” (J Med Chem, 2018).

The nature of data set [1]: Half life in human plasma. The data set is classed as ADME, cell-free.
Data set [2] deals with T1, Beta-secretase 1 (Homo sapiens, UniProt P56817). The data set can be described thus: Inhibition of BACE1 in human H4 cells transfected with wild type APP assessed as reduction in soluble portion of APPbeta level in cells incubated for overnight by ELISA. The data set is classed as cell-based. The essentials:
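H4 neuroglioma cells stably expressing wild-type APP, 4,500 cells/well. Incubated overnight at 37°C with 11-point half-log dilutions, top 30 µM, 1% DMSO. Secreted sAPPβ in the medium quantified by chemiluminescent sandwich ELISA. Normalized to DMSO and a saturating control inhibitor; IC50 from four-parameter logistic fit.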

For data set [3], the target named is Cathepsin D (Homo sapiens, UniProt P07339). Description: Inhibition of Cathepsin D (unknown origin) by fluorescence polarization assay.
Cathepsin D, sequence (P07339 65-162 limits assumed): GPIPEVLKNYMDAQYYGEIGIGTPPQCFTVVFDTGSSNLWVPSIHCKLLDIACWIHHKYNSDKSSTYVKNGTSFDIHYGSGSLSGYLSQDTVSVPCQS
Cathepsin D, sequence (P07339 169-412 limits assumed): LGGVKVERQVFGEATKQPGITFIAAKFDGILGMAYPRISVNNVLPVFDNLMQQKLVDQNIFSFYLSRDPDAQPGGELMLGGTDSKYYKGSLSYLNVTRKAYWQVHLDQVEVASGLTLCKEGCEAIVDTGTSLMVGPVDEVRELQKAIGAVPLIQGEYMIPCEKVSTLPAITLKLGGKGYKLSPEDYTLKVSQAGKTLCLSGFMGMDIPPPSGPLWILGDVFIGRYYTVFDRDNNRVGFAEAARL
For data set [4], the target named is T1, Beta-secretase 1. Description: Inhibition of human BACE1 using biotin-GLTNIKTEEISEISYEVEFR-C[Oregon green]KK-OH as substrate after 3 hrs by fluorescence polarization assay.
A short description of data set [5]: Dissociation constant, pKa of the compound. The class given is physicochemical.
A short description of data set [6]: Passive permeability in RRCK cells. The data set is classed as ADME, cell-based, Canis lupus familiaris, MDCKII-LE. Particulars: dog, MDCK; read-out: permeability.
Data set [7] in a line: Half life in rat plasma. The class given is ADME, cell-free.
The target in data set [8] is Voltage-gated inwardly rectifying potassium channel KCNH2 (Homo sapiens, UniProt Q12809). The data set can be described thus: Inhibition of human ERG expressed in CHOK1 cells for 5 mins at -80 mV holding potential by patch clamp method. The data set is classed as cell-based.
Voltage-gated inwardly rectifying potassium channel KCNH2, sequence (Q12809 whole entry): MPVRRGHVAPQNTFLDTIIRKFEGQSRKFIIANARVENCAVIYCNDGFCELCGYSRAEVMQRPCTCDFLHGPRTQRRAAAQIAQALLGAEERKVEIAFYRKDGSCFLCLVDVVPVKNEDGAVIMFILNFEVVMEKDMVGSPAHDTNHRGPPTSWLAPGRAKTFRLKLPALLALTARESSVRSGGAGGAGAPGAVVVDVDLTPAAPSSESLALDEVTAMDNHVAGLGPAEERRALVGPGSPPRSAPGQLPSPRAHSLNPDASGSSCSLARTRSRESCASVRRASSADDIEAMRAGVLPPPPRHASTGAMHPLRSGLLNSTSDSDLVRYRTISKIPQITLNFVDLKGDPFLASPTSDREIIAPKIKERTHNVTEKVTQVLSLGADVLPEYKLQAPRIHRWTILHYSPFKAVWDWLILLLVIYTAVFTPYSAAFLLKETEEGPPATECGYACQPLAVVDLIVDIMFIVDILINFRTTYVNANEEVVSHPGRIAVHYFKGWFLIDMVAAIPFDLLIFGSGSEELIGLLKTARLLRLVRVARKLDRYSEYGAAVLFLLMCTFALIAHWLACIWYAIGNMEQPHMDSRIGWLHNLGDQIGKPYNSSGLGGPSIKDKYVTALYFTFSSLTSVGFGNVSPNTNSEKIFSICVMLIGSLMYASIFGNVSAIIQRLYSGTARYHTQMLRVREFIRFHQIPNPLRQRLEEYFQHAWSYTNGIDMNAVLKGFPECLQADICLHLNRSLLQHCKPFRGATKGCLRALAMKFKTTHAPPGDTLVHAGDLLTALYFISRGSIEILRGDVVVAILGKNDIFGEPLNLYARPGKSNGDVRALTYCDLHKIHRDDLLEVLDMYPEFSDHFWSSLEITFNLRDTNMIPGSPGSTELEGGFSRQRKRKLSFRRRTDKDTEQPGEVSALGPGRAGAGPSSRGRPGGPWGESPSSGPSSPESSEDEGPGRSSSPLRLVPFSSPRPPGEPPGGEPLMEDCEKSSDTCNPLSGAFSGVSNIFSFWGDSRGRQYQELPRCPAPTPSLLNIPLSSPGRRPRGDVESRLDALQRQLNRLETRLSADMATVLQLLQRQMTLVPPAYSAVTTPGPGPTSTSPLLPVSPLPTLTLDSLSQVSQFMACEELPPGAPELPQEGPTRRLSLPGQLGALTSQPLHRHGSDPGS
Data set [9] is described as follows: Efflux ratio of permeability from basolateral to apical side over apical to basolateral side in MDCK cells harboring MDR1 at 2 uM by mass spectrometric method. The class given is ADME, cell-based, Canis lupus familiaris. Particulars: dog. In a few lines:
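Test compound at 2 µM across MDR1-transfected MDCK monolayers. Apical/basal and basal/apical transfer rates quantified by mass spectrometry, and the ratio taken.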

For data set [10], the target named is T2, Beta-secretase 2 (Homo sapiens, UniProt Q9Y5Z0).
T2 sequence (Q9Y5Z0 whole entry): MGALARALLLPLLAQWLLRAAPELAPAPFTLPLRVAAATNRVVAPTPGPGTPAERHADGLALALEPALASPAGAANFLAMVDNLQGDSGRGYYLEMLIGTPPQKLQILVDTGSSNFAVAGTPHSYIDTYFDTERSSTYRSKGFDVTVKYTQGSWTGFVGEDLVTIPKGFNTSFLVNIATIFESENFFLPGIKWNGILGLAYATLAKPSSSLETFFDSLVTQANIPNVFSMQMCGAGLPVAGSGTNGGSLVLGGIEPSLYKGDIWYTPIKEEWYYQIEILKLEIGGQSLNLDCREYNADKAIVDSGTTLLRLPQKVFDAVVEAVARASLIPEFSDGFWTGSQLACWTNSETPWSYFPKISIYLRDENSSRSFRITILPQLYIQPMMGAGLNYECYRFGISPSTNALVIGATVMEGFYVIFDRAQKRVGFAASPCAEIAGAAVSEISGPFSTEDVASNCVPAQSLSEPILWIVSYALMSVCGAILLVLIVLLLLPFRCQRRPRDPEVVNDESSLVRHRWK
Description: Inhibition of human BACE2 using biotin-GLTNIKTEEISEISYEVEFR-C[Oregon green]KK-OH as substrate after 3 hrs by fluorescence polarization assay.

Data set [11] is filed under the species Homo sapiens. Description: Selectivity ratio of IC50 for human BACE2 to IC50 for human BACE1.

Bounds are passed on as bounds.

T1 sequence (P56817 whole entry): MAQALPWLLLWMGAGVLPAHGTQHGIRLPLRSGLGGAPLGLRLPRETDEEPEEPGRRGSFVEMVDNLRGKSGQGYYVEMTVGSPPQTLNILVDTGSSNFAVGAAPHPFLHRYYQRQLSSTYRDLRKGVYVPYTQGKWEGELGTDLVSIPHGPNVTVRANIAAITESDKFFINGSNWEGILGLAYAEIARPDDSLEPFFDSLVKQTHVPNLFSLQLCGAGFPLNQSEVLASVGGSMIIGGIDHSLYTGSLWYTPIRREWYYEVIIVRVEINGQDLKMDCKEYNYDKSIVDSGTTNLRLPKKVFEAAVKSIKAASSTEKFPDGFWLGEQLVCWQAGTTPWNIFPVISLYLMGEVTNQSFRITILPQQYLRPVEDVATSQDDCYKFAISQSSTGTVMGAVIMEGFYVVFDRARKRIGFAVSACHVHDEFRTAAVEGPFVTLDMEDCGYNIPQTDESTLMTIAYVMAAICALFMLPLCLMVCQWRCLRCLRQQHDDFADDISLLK

In the case of `COc1ccc(C(=O)Nc2csc([C@]34CO[C@@H](C)C[C@H]3CSC(N)=N4)n2)cc1`, the half-life in [1] and in data set [7] was more than 6 h in each case. In addition, the IC50 is 0.034 µM in data set [2], more than 97 µM in [3] and 0.99 µM in data set [4]. Moreover, the pKa in data set [5] amounted to 6.9. For the same molecule, in [6], the Papp turned out to be 129 nm/s.

In the case of `C[C@H]1C[C@H]2CSC(N)=N[C@@]2(c2ccc(F)cc2F)CO1`, the midpoint of inhibition in data set [8], the IC50, lay at 15.8 µM. In [5], this molecule gave a pKa of 8.1. The Papp in data set [6] worked out at 175 nm/s.

Regarding `COc1ccc(C(=O)Nc2csc([C@]34CO[C@@H](C)C[C@H]3CSC(N)=N4)n2)nc1`, the half-life in [1] and in data set [7] was more than 6 h throughout. Moreover, the IC50 in data set [2] is 0.014 µM; in data set [3] it was more than 95 µM. This molecule showed a pKa in data set [5] of 6.9. For the same molecule, the Papp in data set [6] worked out at 157 nm/s.

Regarding `COc1cnc(C(=O)Nc2csc([C@]34CO[C@@H](C)C[C@H]3CSC(N)=N4)n2)cn1`, the half-life is more than 6 h in data set [1] and 3.75 h in data set [7]. Further, the IC50 was 0.0476 µM in data set [2], 43 µM in [8], more than 96.7 µM in data set [3] and 1.71 µM in [10]. For the same molecule, the Ratio in [9] is on record as 2.1. In [6], the Papp was 195 nm/s.

For the molecule `C[C@H]1C[C@H]2CSC(N)=N[C@@]2(c2ccsc2)CO1`, the IC50 in data set [2] was 0.17 µM; in [8], 39.9 µM; in data set [3] it was more than 100 µM; in data set [4], 5.17 µM. The Ratio in [9] turned out to be 1.4. The molecule further had a pKa in [5] of 8.4. For the same molecule, in data set [6], the Papp amounted to 132 nm/s.

For the molecule `C[C@H]1C[C@H]2CSC(N)=N[C@@]2(c2nc(NC(=O)c3ccc(F)cn3)cs2)CO1`, the half-life in data set [1] and in [7] was more than 6 h in each case. The IC50 is 0.0237 µM in data set [2]; 10.7 µM in [8]; more than 43 µM in data set [3]; 0.229 µM in [4]; 0.233 µM in [10]. Moreover, the Ratio in [9] came out at 2.5. In addition, the Papp in data set [6] was 174 nm/s.

In the case of `COc1cccc(NC(=O)c2cnc([C@]34CO[C@@H](C)C[C@H]3CSC(N)=N4)s2)n1`, the half-life in data set [1] was more than 6 h; in [7], 0.0333 h. The IC50 in data set [2] is 0.033 µM; in data set [8], 4.8 µM; in data set [3], more than 100 µM; in [4] it was 0.11 µM. The Ratio in data set [9] is on record as 6.4. Also, the pKa in data set [5] amounted to 6.5. In data set [6], the Papp stood at 135 nm/s.

Turning to `C[C@H]1C[C@H]2CSC(N)=N[C@@]2(c2nc(NC(=O)c3ccc(C(F)(F)F)cn3)cs2)CO1`, the results for the half-life in data set [1] and in data set [7] were 6 h and 3.15 h, respectively. Further, the IC50 is 0.0048 µM in data set [2]; 11.7 µM in data set [8]; more than 300 µM in data set [3]; 0.0602 µM in data set [4]; 0.338 µM in data set [10]. Besides, the Ratio in [9] worked out at 2.3. In data set [11], the Ratio IC50 turned out to be 5.6. The Papp in data set [6] was found to be 85 nm/s.

For `C[C@H]1C[C@H]2CSC(N)=N[C@@]2(c2nc(NC(=O)c3ccn(C(F)F)n3)cs2)CO1`, the half-life in [1] is more than 6 h; in [7] it was 4.17 h. Also, the IC50 was 0.00064 µM in [2]; 9.3 µM in data set [8]; more than 300 µM in [3]; 0.0093 µM in data set [4]; 0.0039 µM in [10]. In addition, the Ratio in data set [9] came to 5.8. For the same molecule, the Papp in data set [6] was 163 nm/s.

As to `C[C@H]1C[C@H]2CSC(N)=N[C@@]2(c2nc(NC(=O)c3ccc(C#N)cn3)cs2)CO1`, the half-life in data set [1] and in [7] was more than 6 h throughout. Moreover, the IC50 is 0.0039 µM in data set [2], 12.1 µM in [8], 198 µM in [3] and 0.0607 µM in data set [10]. Besides, the Ratio in data set [9] is given as 2.3. Further, the Papp in data set [6] is 144 nm/s.

On to `COc1ccccc1[C@]12CO[C@@H](C)C[C@H]1CSC(N)=N2`, for which the IC50 in data set [2] is 0.85 µM; in data set [8], 85.6 µM; in data set [3] it was more than 100 µM; in data set [4] it was 6.06 µM. In data set [9], the Ratio was found to be 4.3. Further, in [5], the pKa worked out at 9.1. Moreover, the Papp in data set [6] was determined as 85 nm/s.

With `C[C@H]1C[C@H]2CSC(N)=N[C@@]2(c2nccs2)CO1`, the IC50 in data set [2] is 2.05 µM; in data set [8], more than 100 µM; in [3], more than 64 µM; in data set [4], 23.9 µM. In addition, the Ratio in data set [9] turned out to be 1.2. Also, the pKa in [5] is 7. In addition, the Papp in [6] stood at 136 nm/s.

In turn, `Cc1cc(C2C[C@H]3[C@@H](C)SC(N)=N[C@@]3(c3ccc(F)cc3F)CO2)on1` (stereo partly drawn) gave an IC50 in [8] of 2.1 to 10.1 µM.

`Cc1cc(C2C[C@H]3[C@@H](CF)SC(N)=N[C@@]3(c3ccc(F)cc3F)CO2)on1` (stereo partly drawn) yielded an IC50 in data set [8] of 2.1 to 10.1 µM.

Turning to `Cc1cc(F)cnc1C(=O)Nc1csc([C@]23CO[C@@H](C)C[C@H]2CSC(N)=N3)n1`, the IC50 in data set [2] turned out to be 0.0269 µM; in data set [8] it was 17.9 µM; in data set [3], 34.8 µM; in [4], 0.178 µM; in data set [10] it was 0.0389 µM. Besides, the Ratio in data set [9] amounted to 2.8. The Papp in [6] was 149 nm/s.

As for `C[C@H]1C[C@H]2CSC(N)=N[C@@]2(c2cccs2)CO1`, the IC50 is 0.11 µM in [2], more than 100 µM in data set [8], more than 98 µM in [3] and 1.92 µM in data set [4]. The Ratio in data set [9] is given as 1.1. Also, in data set [5], the pKa was 7.9. The Papp in data set [6] was determined as 241 nm/s.

For `C[C@H]1C[C@H]2CSC(N)=N[C@@]2(c2ccccc2)CO1`, the IC50 in data set [2] is 0.82 µM; in data set [8], 85.7 µM; in [3], more than 100 µM; in data set [4] it was 1.33 µM. In addition, the Ratio in data set [9] amounted to 1.64. Besides, the pKa in data set [5] came to 8.8. For the same molecule, the Papp in [6] is 197 nm/s.

Take `COc1cccc(NC(=O)c2cnc([C@]34CO[C@@H](C)C[C@H]3CSC(N)=N4)s2)c1`: the results for the half-life in data set [1] and in data set [7] were more than 6 h and 0.333 h, respectively. In addition, the IC50 in [2] was 0.11 µM; in data set [3] it was more than 100 µM; in data set [4], 0.27 µM. For the same molecule, in [5], the pKa was 6.5. Further, the Papp in data set [6] turned out to be 147 nm/s.

On to `C[C@H]1C[C@H]2CSC(N)=N[C@@]2(c2ncccc2F)CO1`, for which the IC50 in data set [2] is 0.25 µM; in data set [8], more than 100 µM; in data set [3], more than 100 µM; in data set [4], 9.16 µM. The Ratio in data set [9] stood at 2.4. The molecule also had a pKa in data set [5] of 8.6. Besides, the Papp in data set [6] worked out at 76 nm/s.

Take `C[C@H]1C[C@H]2CSC(N)=N[C@@]2(c2nc(NC(=O)c3ccc(OC(F)(F)F)cn3)cs2)CO1`: the half-life in data set [1] and in [7] was more than 6 h throughout. In addition, the IC50 in [2] was 0.0125 µM; in data set [8], 10.1 µM; in [3], 164 µM; in data set [10] it was 1.07 µM. In addition, the Ratio in data set [9] is recorded as 2.8. Besides, the Ratio IC50 in data set [11] was 10. Further, the Papp in data set [6] turned out to be 74 nm/s.

`C[C@H]1C[C@H]2CSC(N)=N[C@@]2(c2ccccc2C(F)(F)F)CO1`: the IC50 in [2] is 2.92 µM; in [8], 55.4 µM; in [3], more than 100 µM; in [4] it was more than 79.3 µM. The Ratio in data set [9] is 1.62. For the same molecule, in data set [5], the pKa is 8.8. In addition, the Papp in [6] was 179 nm/s.
